Source: PubChem BioAssay (Sanford-Burnham Center for Chemical Genomics)
PPC-1+TRAIL kill – PPC-1 cancer cell killing with TRAIL present; PPC-1 cells + TRAIL, ATPLite viability luminescence; cell killing (% activity), % at 4 µM or 5 µM; 220,000 tested, 0.41% active; AID 1443;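 active means cell killing above 50% in the first pass at 4 µM, then a duplicate retest at 5 µM averaging 50% or more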;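 further: plate controls were cells with TRAIL plus DMSO for no effect and medium-only wells lacking cells for full effect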
FLuc act counter – affects firefly luciferase, flagging false hits in luciferase stimulation screens. activation factor at 10 µM. ATPlite luciferase biochemical, luminescence, 10 min; 0 = ATP-free wells, 1 = DMSO control. 200,000 tested, under 10 active. P08659;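 active means luciferase activation factor, scaled between plate controls, of at least 2 with compound at 10 µM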
Target sequence (P08659 whole entry, looked up): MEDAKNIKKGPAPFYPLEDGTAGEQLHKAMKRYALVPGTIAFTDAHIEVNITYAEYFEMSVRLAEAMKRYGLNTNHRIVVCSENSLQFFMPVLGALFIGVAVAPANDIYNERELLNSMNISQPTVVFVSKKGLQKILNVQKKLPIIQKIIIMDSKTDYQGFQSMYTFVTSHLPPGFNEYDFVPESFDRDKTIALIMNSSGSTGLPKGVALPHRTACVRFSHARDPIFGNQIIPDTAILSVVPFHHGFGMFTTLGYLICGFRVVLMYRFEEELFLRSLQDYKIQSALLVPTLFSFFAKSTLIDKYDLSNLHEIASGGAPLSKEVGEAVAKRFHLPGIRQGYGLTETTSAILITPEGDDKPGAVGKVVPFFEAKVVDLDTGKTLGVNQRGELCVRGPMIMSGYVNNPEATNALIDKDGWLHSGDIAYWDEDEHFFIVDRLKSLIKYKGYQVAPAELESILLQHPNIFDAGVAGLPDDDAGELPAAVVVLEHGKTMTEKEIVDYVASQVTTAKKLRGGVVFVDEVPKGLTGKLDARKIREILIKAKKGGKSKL
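assay system = Luciferase/luciferin detection reagent, cell-free biochemical luciferase assay | also added = ATP substrate | times = 10 min post-reagent at room temperature | measured by = luminescence from luciferase reaction | measure = luciferase activation, seen as luminescence increase over controls | benchmarks = low control with PBS replacing ATP, high control enzyme plus ATP without compound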
C8 TRAIL sens – sensitizes caspase-8 expressing cells to TRAIL | 360,000 tested, 1% active | AID 624354 | inhibition (viability loss, TRAIL sensitization), % at 10 µM | NB7+C8 cells + TRAIL, ATPlite viability luminescence;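 active means compounds causing at least 50% loss of cell viability in the single-dose screen, relative to plate controls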
FLuc inh counter – counter-screen for luciferase assay inhibitors: firefly luciferase inhibition; P08659; ATPLite firefly luciferase biochemical luminescence, 10 min; inhibition, % at 10 µM; 200,000 tested, 1.5% active; AID 1006;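 active means inhibition above about 50% when tested at 10 µM, limit read from the data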
An asterisk follows results filed as active; x = not tested or not shown. Most compounds without a hit are left out; they make up all but 1.6% or so of the library.

SMILES	PPC-1+TRAIL kill	FLuc act counter	C8 TRAIL sens	FLuc inh counter
CC(C)CNC(=O)/C=C/C=C/CCCCCC/C=C/c1ccc2c(c1)OCO2	x	x	14	x
Nc1ccccc1C(=O)OCC(=O)c1ccc2c(c1)OCCO2	-7	0	5	97*
CN(C)P(=O)(N(C)C)N1CC1	x	x	0	x
CC(C)N(C(=O)CCl)c1ccccc1	x	x	91*	x
CCOC(=O)[C@]12Cc3cc(Cl)ccc3[C@H]1N(C1CCCCC1)C(=O)c1cc(OC)ccc12	x	x	96*	x
CCOC(=O)[C@]12Cc3c(cc(OC)c(OC)c3OC)[C@H]1N(C1CCCCC1)C(=O)c1ccccc12	x	x	90*	x
CC1=CC2OC3CC4OC(=O)C=CC=CC(C(C)O)OCC(O)C5(C)OC5C(=O)OCC2(CC1O)C4(C)C31CO1 (stereo not drawn)	x	x	67*	x
CC(=O)O[C@H]1[C@H]2O[C@]23[C@@H]2CC[C@]4(O)C[C@@H](O)CC[C@]4(C)C2CC[C@]3(C)[C@H]1c1ccc(=O)oc1 (stereo partly drawn)	x	x	64*	x
CCS(=O)(=O)Nc1cccc(C(=C2CCCCC2)c2cnc[nH]2)c1	x	x	16	x
CC(O)C1C=CC=CC(=O)OC2CC3OC4C5OC5(C)C(O)CC4(COC(=O)C(O)C(C)CCO1)C2(C)C31CO1 (stereo not drawn)	x	x	62*	x
Cc1nc2cc(C(F)(F)F)ccc2n1C1CCN(Cc2nnnn2Cc2ccc3c(c2)OCO3)CC1	17	1	58*	1
COC(=O)C1CN(C#N)N(c2ccc(Cl)cc2)C12c1ccccc1-c1ccccc12 (stereo not drawn)	17	1	91*	0
CCCC[C@@H](C)C[C@@H](C)C(=O)N(C)[C@@H](CC(C)C)C(=O)N[C@H](C(=O)N(C)[C@H](C(=O)N1C[C@@H](O)C[C@H]1C(=O)N1C(=O)C=C[C@@H]1C)C(C)C)C(C)OC(C)=O (stereo partly drawn)	x	x	89*	x
CN1/C(=C\C=Nc2ccccc2)C(C)(C)c2ccccc21	13	1.1	3	-8
CCOC(=O)[C@]12Cc3cc(OC)ccc3[C@H]1N(C)C(=O)c1cc(OC)ccc12	x	x	23	x
Brc1ccc(-[n+]2c(-c3ccccc3)cc(-c3ccccc3)cc2-c2ccccc2)cc1	x	x	56*	x
N[C@H](CO)Cc1ccccc1	x	x	15	x
CCOC(=O)C(=CNc1ccc(C(O)(C(=O)OCC)C(F)(F)F)cc1C)C(=O)OCC (stereo not drawn)	10	1.1	73*	-8
CN1/C(=C\C=C2C(=O)NC(=O)NC2=O)C(C)(C)c2ccccc21	1	1	-4	-4
CCCC1CCCCC12C(=O)NC(=O)NC2=O (stereo not drawn)	x	x	-14	x
COc1ccc(-[n+]2c(-c3ccccc3)cc(-c3ccc(C)cc3)cc2-c2ccccc2)cc1	x	x	57*	x
C=CCn1c(O)c(C(CC)=NCc2ccc3c(c2)OCO3)c(=O)[nH]c1=O	2	x	11	x
CN(C)c1ccc(/C=C/C=C2/C(=O)NC(=O)N(c3ccccc3)C2=O)cc1	2	0.5	26	53*
C=C[C@@H]1C2=CCOC(=O)C2=CO[C@H]1O[C@@H]1O[C@H](CO)[C@@H](O)[C@H](O)[C@H]1O	x	x	0	x
CCOC(=O)C(O)(c1ccc(NC(=O)c2ccc(Cl)c(Cl)c2)cc1)C(F)(F)F (stereo not drawn)	-12	x	-9	x
SMILES	PPC-1+TRAIL kill	FLuc act counter	C8 TRAIL sens	FLuc inh counter
O=c1[nH]c2ccccc2n1C1CCN(C(c2cc3ccccc3o2)c2nnnn2-c2ccc3c(c2)OCCO3)CC1 (stereo not drawn)	x	x	86*	x
CN(C)C(Cc1ccccc1)C(=O)c1ccccc1 (stereo not drawn)	29	1	9	2
CCOC(=O)C(O)(c1ccc(N(C)C(=O)COc2ccccc2)cc1)C(F)(F)F (stereo not drawn)	x	x	-8	x
c1cc2c(cc1N1CCCCC1)C1CC2CCN1 (stereo not drawn)	x	x	-9	x
CCN1/C(=C/C=C/C2=[N+](CC)c3ccccc3C2(C)C)C(C)(C)c2ccccc21	x	x	71*	x
COC(=O)C1=C(c2ccc(F)cc2OCc2ccccc2)C[C@@H]2CC[C@H]1N2C(=O)N1CCOCC1	x	x	2	x
CCOC(=O)[C@]12Cc3cc(C)ccc3[C@H]1N(C1CCCCC1)C(=O)c1ccccc12	x	x	92*	x
COc1ccc(-n2nnnc2C(c2cc3ccccc3o2)N2CCC(n3c(=O)[nH]c4ccccc43)CC2)cc1 (stereo not drawn)	x	x	66*	x
Clc1ccc(C(c2ccc(Cl)cc2)n2cc[n+](CC(OCc3ccc(Cl)cc3Cl)c3ccc(Cl)cc3Cl)c2)cc1 (stereo not drawn)	x	x	94*	x
Cc1ccc(OCCOc2cccc(C=C3C(=O)NC(=O)NC3=O)c2)c(C)c1	x	x	17	x
C[C@]12CC[C@H]3C(CCC4(O)CC(O)CC[C@]34C=O)C1=CC[C@H]2c1ccc(=O)oc1 (stereo partly drawn)	x	x	54*	x
CN1/C(=C\C=C\C2=[N+](C)c3ccc4ccccc4c3C2(C)C)C(C)(C)c2ccccc21	66*	0.6	x	41
NNc1n[nH]c(=S)n1N	2	x	17	x
COC(=O)C1=C(c2ccc(OC(F)(F)F)cc2)C[C@@H]2CC[C@H]1N2C(=O)NCCOc1ccccc1Cl	x	x	8	x
CCOC(=O)[C@]12Cc3ccc(C)cc3[C@H]1N(C1CCCCC1)C(=O)c1cc(OC)ccc12	x	x	95*	x
Clc1ccc(COC(Cn2ccnc2)c2ccc(Cl)cc2Cl)cc1 (stereo not drawn)	4	1	6	-5
COc1ccccc1N1CCN(Cc2cccc(Br)c2)CC1	x	x	-12	x
CC1=CC2OC3CC4OC(=O)C=CC=CC(=O)OCCC(C)C(O)C(=O)OCC2(CC1)C4(C)C31CO1 (stereo not drawn)	x	x	56*	x
CC1(C)C(C(=O)N2CCN(c3ccc(Cl)cc3)CC2)C1(C)C	x	x	-6	x
CC[C@H](C)[C@@H]1NC(=O)CNC(=O)c2csc(n2)[C@H](C(C)(C)O)OC(=O)C(C)(C)[C@H](CCCC(C)(Cl)Cl)OC(=O)c2csc1n2	x	x	50*	x
CCOC(=O)[C@]12Cc3cc(OC)ccc3[C@H]1N(CC(=O)OC)C(=O)c1ccccc12	x	x	-5	x
CC1CCOC(=O)C=CC=CC(=O)OC2CC3OC4C5OC5(C)C(O)CC4(COC(=O)C1O)C2(C)C31CO1 (stereo not drawn)	x	x	69*	x
COC(=O)C1=C(c2ccc(OC)c(OC)c2)C[C@@H]2CC[C@H]1N2C(=O)N1CCCCC1	x	x	-18	x
CC(=O)Nc1ccccc1C(=O)OCC(=O)c1ccc2ccccc2c1	6	0.9	4	5
CC1CCC(C(C)C)C(OC(=O)Cn2c(COc3ccccc3)[n+](C)c3ccccc32)C1 (stereo not drawn)	9	x	53*	x
O=C1C(=O)N(c2ccccc2)P(=O)(N(CCCl)CCCl)N1c1ccccc1	x	x	10	x
COC(=O)C1=C(c2ccc(Cl)c(C(F)(F)F)c2)C[C@@H]2CC[C@H]1N2C(=O)NCCOc1ccccc1	x	x	25	x
